Compounds with a hit are over-represented: about 3.7% of the library has one in this group of screens.
NPY-Y1 PAM-ag: NPY-Y1 receptor potentiators or agonists, primary screen, cell-based | NPY-Y1 expressing cells, potentiator/agonist activation | activation, % at 3.6 µM | 220,000 compounds, 0.37% hits; in the data active means activation above about 33%, passing the limit was not always enough;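 further: cells stimulated with NPY at EC10 then isoproterenol at EC100; 0% = low agonist plus stimulus and 100% = saturating agonist plus stimulus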
Target sequence (P25929 whole entry, looked up): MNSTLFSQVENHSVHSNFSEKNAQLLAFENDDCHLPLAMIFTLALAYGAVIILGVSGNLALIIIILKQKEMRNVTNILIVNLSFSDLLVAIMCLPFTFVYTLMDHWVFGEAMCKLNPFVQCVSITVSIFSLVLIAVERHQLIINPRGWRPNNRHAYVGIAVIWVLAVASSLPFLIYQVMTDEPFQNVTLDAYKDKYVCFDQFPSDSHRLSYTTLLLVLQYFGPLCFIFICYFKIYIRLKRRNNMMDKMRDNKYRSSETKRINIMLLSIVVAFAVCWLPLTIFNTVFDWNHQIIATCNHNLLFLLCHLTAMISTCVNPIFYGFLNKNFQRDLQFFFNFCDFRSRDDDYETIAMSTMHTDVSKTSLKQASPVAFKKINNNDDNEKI
NPY2 pot ag: NPY-Y2 potentiators or agonists, primary screen, cell-based; cells expressing NPY-Y2, potentiator/agonist read-out; activation, % at 3.6 µM; 220,000 compounds, 0.45% hits; AID 1359, 2008; Neuropeptide Y receptor type 2 (Homo sapiens), P49146; in the data active means activation above about 27%;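 further: cells stimulated with NPY near EC25 plus isoproterenol at EC100; 0% = vehicle plus submaximal agonist and 100% = vehicle plus saturating agonist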
NPY Y2 blocker: NPY-Y2 receptor antagonists, primary screen, cell-based | NPY-Y2 expressing cells, antagonist mode | inhibition, % at 2.7 µM | 140,000 compounds, 0.99% hits | AID 793, 2007; in the data active means inhibition above about 17%;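 further: 0% = vehicle with agonist challenge and 100% = reference antagonist with challenge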
Cl transport mod: KCC2 cotransporter modulators, thallium flux, primary screen, cell-based, HEK293 KCC2, FluoZin-2 fluorescence, MLSMR; B-score of Tl+ flux slope (higher = more flux/activation; lower = inhibition) at 10 µM; KCC2 cells, thallium flux FluoZin-2 fluorescence; 190,000 compounds, 2.2% hits; AID 1456, 2008; Solute carrier family 12 member 5 (Homo sapiens), Q9H2X9;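 active means thallium flux slope and its plate-corrected score both differing from the plate sample mean at a set confidence after two filtering rounds, in either direction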;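 further: slope of fluorescence scaled to starting intensity during 10 to 20 s after thallium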
Furin inh: human furin inhibitors, primary screen, biochemical, fluorescence intensity | P09958 | 220,000 compounds, 0.061% hits | inhibition, % at 20 µM or 30 µM | purified furin, fluorogenic substrate cleavage; in the data active means inhibition above about 25%
NPY Y1 blocker: NPY-Y1 receptor antagonists, primary screen, cell-based. inhibition, % at 3.6 µM. 200,000 compounds, 1% hits. HEK293-CNG Y1 cells, membrane potential fluorescence; NPY at EC95, then isoproterenol. Neuropeptide Y receptor type 1 (Homo sapiens), P25929;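 active means inhibition above the campaign mean inhibition of all tested compounds plus 3 SD, cut at about 20% in these data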;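 further: 0% = DMSO wells given NPY plus isoproterenol and 100% = isoproterenol alone without NPY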
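Benchmarks – high control isoproterenol alone, low control NPY with isoproterenol · Material – HEK293 Y1/CNG channel cell line · Times – dye 3 h, compound 60 min room temperature, stimulation 45 min · Probe or stimulus – NPY (25 nM), isoproterenol (1 µM), Ro 20-1724 (25 µM) · Evaluation – % inhibition of NPY effect · Signal – fluorescence, membrane potential probe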
Starred values were filed as active, the others as inactive; . = no result given.

SMILES | NPY-Y1 PAM-ag | NPY2 pot ag | NPY Y2 blocker | Cl transport mod | Furin inh | NPY Y1 blocker
COc1cc(CN2CCCC(C(=O)c3ccc4c5c(cccc35)CC4)C2)cc(OC)c1O (configuration not stated) | -16 | -17 | . | 0.21 | -25 | 12
c1ccc(CN2CCN(c3nc(NCc4ccco4)c4ccccc4n3)CC2)cc1 | -26 | -16 | 28* | -1.5 | -15 | 31*
CCOC(=O)c1ccc(CNCc2ccccc2)cc1 | -16 | 11 | 4 | 1 | -20 | 0
O=C(NC1CCCC1)C(c1ccsc1)N(Cc1ccccc1)C(=O)Cc1cccs1 (configuration not stated) | -34 | -21 | 33* | . | -18 | 60*
CC(Oc1ccc(Cl)cc1Cl)c1ccn[nH]1 (configuration not stated) | 11 | 23 | . | -0.015 | -13 | 5
CCOC(=O)CC1C(=O)NCCN1C(=O)c1cc2c(=O)n3cccc(C)c3nc2s1 (configuration not stated) | -16 | -9 | 0 | -1.4 | -86 | 1
Fc1ccc(/C=N/NC(=S)Nc2ccc(Cl)cc2)cc1F | -9 | -12 | 6 | 8.6* | -16 | 9
COc1ccccc1NC(=O)CSc1nc2c(sc3ccccc32)c(=O)n1CCN(C)C | 0 | -8 | . | 0.018 | -31 | 6
c1ccc(C[n+]2cccc3c4ccccc4ccc32)cc1 | 13 | 36* | 13 | -0.54 | -60 | -5
O=C(NCc1ccccc1)C1C2C=CC3(CN(Cc4cccnc4)C(=O)C13)O2 (configuration not stated) | 18 | 0 | 1 | 1 | -26 | 5
COC(=O)c1ccc(NC(=S)NC(=O)c2cc(-c3ccccc3)nc3ccccc23)cc1 | -120 | 4 | 23* | 6* | -11 | 41*
CCc1ccc(/C=c2\s/c(=C\C(=O)C(C)(C)C)[nH]c2=O)cc1 | -2 | -3 | 13 | 7* | -6 | 8
CC(C)NC(=O)C1CCCN(c2nnc(-n3cccc3)s2)C1 (configuration not stated) | -1 | -9 | 0 | 0.32 | -33 | 7
CC(C)NC(=O)c1onc(CSc2ccc(Cl)cc2)c1C(=O)O | -26 | -17 | 9 | -0.83 | -7 | 13
CCOC(=O)c1cc(-c2ccc(OC)cc2)nc2c1c(C)nn2CCC#N | -22 | -17 | 20* | -2.2 | -9 | 26*
CCN(CC)CCCOC(=O)c1ccc(OC)cc1O | -16 | -5 | . | -3.7 | -23 | 1
COc1cccc(NC(=S)N/N=C2/CCCCc3ccccc32)c1 | -18 | -8 | 4 | 24* | -14 | 5
O=C(Nc1ccc(Cl)cc1)N1CCN(c2ccccc2)CC1 | -5 | -3 | -1 | -0.93 | -6 | 3
COc1cc(/C=C(\C#N)c2nc3ccccc3[nH]2)c([N+](=O)[O-])cc1OCc1ccccc1 | 11 | 18 | 5 | -4.5* | -13 | 5
O=C(c1ccco1)N(CCCN1CCOCC1)c1nc(-c2ccc(Cl)cc2)cs1 | -44 | -23 | 30* | -0.0074 | -7 | 41*
COC(=O)CSc1nc2ccc(NC(=O)c3ccccc3C(=O)N3CCOCC3)cc2s1 | 109* | 95* | 2 | -0.23 | -18 | -16
COc1ccccc1NC(=O)C(=O)NNC(=O)c1ccco1 | 8 | -2 | 8 | 8.3* | -16 | -1
COCC(=O)Nc1nc2ccccc2s1 | 108* | 64* | 0 | 0.7 | -24 | 1
N/C(=N\OC(=O)Cc1ccc(-c2ccccc2)cc1)c1ccncc1 | -57 | -6 | . | -0.86 | -13 | 7
COc1cccc2[nH]c3c(N4CCC5(CC4)OCCO5)ncnc3c12 | -3 | -13 | . | 0.49 | -15 | .
O=C(CN1c2ccccc2Sc2ccccc21)NNC(=O)Nc1ccc(Cl)cc1 | 61* | 57* | . | 0.5 | -23 | .
CCN(CC)C(=O)CSc1nc2c(sc(=S)n2-c2ccccc2)c(=O)[nH]1 | 19 | 2 | . | 0.096 | -1 | -1
Cc1cc(C)c(C(=O)Nc2ccc(Br)c(C(F)(F)F)c2)c(C)c1 | -34 | -20 | 30* | -0.16 | -10 | 28*

Assay outcomes: PubChem, several laboratories
